The record followed here is ChEMBL document CHEMBL4622987, “Folate Receptor Targeting and Cathepsin B-Sensitive Drug Delivery System for Selective Cancer Cell Death and Imaging” (ACS Med Chem Lett, 2020).

One may read the inhibition as the drop in the measured response relative to a control, in per cent. For orientation: IC50 means the midpoint of a concentration-inhibition curve.

In data set [1] the target is T1, Cathepsin B (Homo sapiens, UniProt P07858). Description: Prodrug release in FR-overexpressing human SKHEP1 cells assessed as cathepsin B-mediated 7-ethyl-10-hydroxycamptothecin accumulation in nucleus at 5 uM preincubated with cathepsin B inhibitor CA-074 Me for 24 hrs followed by compound treatment for 24 hrs by Hoechst 33342 staining based confocal microscopy. It is filed as ADME, cell-based. The conditions noted are these: sk-hep1, 24 h. The gist of the method:
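SK-Hep-1 cells were pretreated with 20 μM CA-074 Me (cathepsin B inhibitor) for 24 h, then given 5 μM conjugate for 24 h. Nuclei were stained with Hoechst 33342 (1 μg/mL), and cells were imaged by confocal microscopy.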

For data set [2], the target named is T1, Cathepsin B. In words: Prodrug release assessed as cathepsin B (unknown origin)-mediated cleavage of GFLG peptide of parent compound by measuring formation of 7-ethyl-10-hydroxycamptothecin at 37 degreeC by fluorescence spectroscopy. It is filed as ADME. An outline of the steps:
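The conjugate was incubated with cathepsin B at 37 °C, alongside an enzyme-free control. Release of free SN38 was followed as the rise in fluorescence over time (λex 365 nm, λem 540 nm).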

The target in data set [3] is T1, Cathepsin B. Description: Prodrug release assessed as cathepsin B (unknown origin)-mediated cleavage of parent compound by measuring retention time of folic acid linked-glycyl-hydroxypehylalanine by RP-HPLC analysis/mass spectrometry. The format is ADME. An outline of the steps: (§1)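 The cathepsin B digest of the conjugate was analysed by analytical RP-HPLC with mass spectrometry. Cleavage products were assigned from their retention times and [M+H]+ or [M+Na]+ ions.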

Data set [4] deals with A549. In words: Cytotoxicity against FR-negative human A549 cells assessed as reduction in cell viability at 20 uM measured after 72 hrs by MTT assay relative to control. It is filed as functional. The settings on record: A549, 72 h. The gist of the method:
(§2)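 Cancer or normal human cells were exposed to a range of concentrations for 72 h. Viability was read by MTT assay. IC50 was derived from the concentration–response curves, and percent viability loss was taken at 20 μM.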

Data set [5] can be described thus: Cytotoxicity against human 16HBE cells assessed as reduction in cell viability at 20 uM measured after 72 hrs by MTT assay relative to control. The settings on record: 16HBE (16HBE14o-) cells, read-out: INH. It is filed as cell-based. The gist of the method: as §2
(In general: Tetrazolium dyes change colour on reduction, which living cells bring about.)

A short description of data set [6]: Drug uptake in folate receptor negative human 16HBE cells assessed as accumulation of compound at 5 uM incubated for 24 hrs by Hoechst 33342 staining based confocal microscopy. The format is ADME, cell-based. The conditions noted are these: 16hbe14o-. The gist of the method: (§3)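 Cells were incubated with 5 μM conjugate for 24 h. Nuclei were counterstained with Hoechst 33342 (1 μg/mL). Cellular fluorescence and its localisation were imaged by confocal microscopy.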

A short description of data set [7]: Drug uptake in folate receptor negative human A549 cells assessed as accumulation of compound in lysosomes by measuring fluorescence intensity at 5 uM incubated for 24 hrs by Hoechst 33342 staining based confocal microscopy. The format is ADME, cell-based. The conditions noted are these: a549, 24 h. The gist of the method: as §3
The target in data set [8] is T1, Cathepsin B. In words: Prodrug release assessed as cathepsin B (unknown origin)-mediated cleavage of parent compound by measuring retention time of cyclic dipeptide matography-mass spectrometry. The format is ADME.
The subject of data set [9] is HeLa. Description: Cytotoxicity against FR-positive human HeLa cells assessed as reduction in cell viability measured after 72 hrs by MTT assay. The format is functional, cell-based. An outline of the steps: as §2
Data set [10] has as its system SK-HEP1. Description: Cytotoxicity against FR-positive human SKHEP1 cells assessed as reduction in cell viability measured after 72 hrs by MTT assay. It is filed as functional, cell-based. The conditions noted are these: SK-HEP1, 72 h. An outline of the steps: as §2
The target of data set [11] is T1, Cathepsin B. Description: Prodrug release in FR-overexpressing human SKHEP1 cells assessed as cathepsin B-mediated 7-ethyl-10-hydroxycamptothecin accumulation in nucleus at 5 uM preincubated with folic acid for 1 hr followed by compound treatment for 24 hrs by Hoechst 33342 staining based confocal microscopy. It is filed as ADME, cell-based. The conditions noted are these: sk-hep1, 24 h. An outline of the steps: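 SK-Hep-1 cells were pre-exposed to 3 mM free folic acid for 1 h to block the folate receptor, then given 5 μM conjugate for 24 h. Hoechst 33342 (1 μg/mL) was used as the nuclear stain, with confocal microscopy read-out.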

Data set [12] has as its system SiHa. Description: Cytotoxicity against FR-positive human SiHa cells assessed as reduction in cell viability measured after 72 hrs by MTT assay. The format is functional, cell-based. An outline of the steps:
as §2

Data set [13] in a line: Retention time of the compound by RP-HPLC analysis/mass spectrometry. It is filed as physicochemical.
Data set [14] concerns the target T1, Cathepsin B. Description: Prodrug release assessed as cathepsin B (unknown origin)-mediated cleavage of GFLG peptide of parent compound by measuring retention time of 7-ethyl-10-hydroxycamptothecin by RP-HPLC analysis/mass spectrometry. It is filed as ADME. An outline of the steps: as §1
Data set [15] has as its target T1, Cathepsin B. In words: Prodrug release assessed as cathepsin B (unknown origin)-mediated cleavage of GFLG peptide of parent compound by measuring formation of 7-ethyl-10-hydroxycamptothecin at 37 degreeC in presence of cathepsin B inhibitor CA-074 Me by fluorescence spectroscopy. It is filed as ADME.
For data set [16], the target named is T1, Cathepsin B. In words: Prodrug release in FR-overexpressing human SKHEP1 cells assessed as cathepsin B-mediated 7-ethyl-10-hydroxycamptothecin accumulation in nucleus at 5 uM incubated for 24 hrs by Hoechst 33342 staining based confocal microscopy. The settings on record: sk-hep1, 24 h. The format is ADME, cell-based. An outline of the steps:
as §3

Data set [17] deals with A549. Description: Cytotoxicity against FR-negative human A549 cells assessed as reduction in cell viability measured after 72 hrs by MTT assay. The format is functional, cell-based. The conditions noted are these: A549, 72 h.
Data set [18] has as its system 16HBE14o-. In words: Cytotoxicity against human 16HBE cells assessed as reduction in cell viability measured after 72 hrs by MTT assay. The format is cell-based.

SMILES strings stand for the structures.

`CCc1c2c(nc3ccc(OCc4ccc(NC(=O)CNC(=O)[C@H](CC(C)C)NC(=O)[C@H](Cc5ccccc5)NC(=O)CNC(=O)COCCOCCOCCOCc5cn(CCOCCOCCOCCNC(=O)CC[C@H](NC(=O)c6ccc(NCc7cnc8nc(N)[nH]c(=O)c8n7)cc6)C(=O)O)nn5)cc4)cc13)-c1cc3c(c(=O)n1C2)COC(=O)[C@]3(O)CC`: the Drug metabolism result was “Metabolite_Notdetected” in data set [1]; “Metabolite_Detected” in data set [2]; “Metabolite_Notdetected” in [11]; “Metabolite_Notdetected” in data set [15]; “Metabolite_Detected” in data set [16]. For the same molecule, the Retention_time worked out at 21.4 min in data set [3], 34 min in data set [8], 26.4 min in data set [13] and 23.6 min in [14]. Further, the inhibition at 20 µM in data set [4] is 51%. Besides, the cytotoxicity at 72 h, 20 µM in data set [5] is 24%. Moreover, the Drug uptake result in data set [6] and in data set [7] was “Not Active” throughout. Besides, the IC50 in [9], in [10] and in [12] was 2000 to 3000 nM in each case.

Regarding `CCc1c2c(nc3ccc(O)cc13)-c1cc3c(c(=O)n1C2)COC(=O)[C@]3(O)CC` [7-ETHYL-10-HYDROXYCAMPTOTHECIN], the IC50 in [17], in [18], in [9], in [10] and in [12] was 300 to 1000 nM throughout.
